Source: PubChem BioAssay
Compounds with a hit are over-represented: about 2.5% of the library has one in this group of screens.
FGF22 binding: shifts melting point of recombinant human FGF22; Q9HCT0; recombinant FGF22 thermal shift, SYPRO orange fluorescence; percent of sucrose octasulfate shift, DMSO zero; activity (Tm shift, normalised), % at 9.99 µM; hit rate 1.5% among 340,000; AID 651658;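 active = mean Tm shift, scaled 0 neutral to 100 positive control, at about 1.3% or above, every replicate too, limit read from the data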
Target sequence (Q9HCT0 whole entry, looked up): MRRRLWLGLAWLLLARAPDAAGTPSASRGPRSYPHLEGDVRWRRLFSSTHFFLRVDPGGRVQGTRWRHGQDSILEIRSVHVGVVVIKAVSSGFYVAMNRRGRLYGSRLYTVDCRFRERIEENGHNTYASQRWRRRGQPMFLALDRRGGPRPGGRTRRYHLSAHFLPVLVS
miR-122 sensor: blocks miR-122 activity in Huh7 sensor cells. Huh7 miR-122 Renilla luciferase sensor, 48 h; neutral wells = 0, positive control = 100. activation (reporter increase), % at 12.5 µM. hit rate 0.3% among 340,000;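 active = mean replicate activation score at least 90 and every replicate individually at or above 90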;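 also: higher luciferase means less miR-122 activity so hits act as miR-122 inhibitors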
S100A4 inh HTS: blocks human S100A4 binding to myosin IIA peptide; S100A4/TAMRA-MyoIIA peptide fluorescence polarization; inhibition, % at 10.7 µM; hit rate 0.14% among 360,000; AID 652163;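 active = mean inhibition of at least 70% across replicates, with every replicate also reaching that level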
Target sequence (P26447 whole entry, looked up): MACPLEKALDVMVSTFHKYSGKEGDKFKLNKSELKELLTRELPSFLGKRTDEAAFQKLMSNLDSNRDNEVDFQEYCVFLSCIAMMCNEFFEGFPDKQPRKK
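assay system = human S100A4 monomer with TAMRA-labelled myosin IIA peptide | also added = labelled myosin peptide probe, 5 nM | incubation = 5 min between mix addition and reading | control set = DMSO and TFP controls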
SIRT5 inh: blocks human SIRT5 desuccinylation of peptide; hit rate 1.1% among 330,000; Q9NXA8; Purified SirT5, succinyl-peptide AMC, trypsin-coupled fluorescence; inhibition, % at 15 µM; AID 652115; in the data active = inhibition above about 15%
E-selectin induc: E-selectin induction on HUVECs | hit rate 0.37% among 260,000 | activation, % at 7.58 µM | HUVEC E-selectin immunofluorescence imaging; normalized: neutral wells 0, TNF-alpha wells 100 | AID 686992 | P16581;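 active = mean E-selectin-positive cell signal at least 10% of the positive control, reached in at least 60% of replicates, without over 20% cell loss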
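material = human umbilical vein endothelial cells (HUVEC), E-selectin induction | quantity = 3,000 cells/well | medium = EGM-2 growth medium on 0.1% gelatin-coated wells | technique = immunofluorescence imaging | read-out basis = % PE-positive cells | control set = TNF-alpha positive control, DMSO neutral control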
Starred values were filed as active, the others as inactive; · = no result shown; [ ] = remark or other dose.

SMILES	FGF22 binding	miR-122 sensor	S100A4 inh HTS	SIRT5 inh	E-selectin induc
CCCCC1(C)OC(=O)C(=Cc2ccc(-c3ccc(Cl)c(C(=O)O)c3)o2)C(=O)O1 (stereo not given)	3.8*	·	12	2	0
O=C(C[C@H]1CC[C@@H]2[C@H](COC[C@@H](O)CN2CC2CCCCC2)O1)NCc1ccc(Cl)cc1	0	4[16.7 µM]	-3	-3	0
Cc1noc(C)c1NC(=O)Nc1ccc2c(c1)C(=O)N([C@H](C)CO)C[C@@H](C)[C@H](CN(C)Cc1ccc(C(=O)Nc3ccccc3N)cc1)O2	0	·	-7	1	·
Cc1cccc(N2CCN(C(=O)NC3CCCCC3)CC2C)c1 (stereo not given)	0	5	-1	1	0
CCOc1ccccc1CNC(=O)CNC(=O)c1cccs1	·	3	·	·	·
Cc1c(-n2c(SCC(C)C)nc3ccccc3c2=O)c(=O)n(-c2ccccc2)n1C	0	·	0	0	0
COc1ccc2c3c(n(C)c2c1)[C@@H](CO)N(Cc1ccccc1)CC31CCN(CC2CC2)CC1	0	·	·	·	-1
COc1ccc(C)cc1S(=O)(=O)n1ccnc1C	0	-2	0	112*	·
C[C@@H]1CN([C@H](C)CO)C(=O)c2cccc(NC(=O)Nc3ccc4c(c3)OCO4)c2O[C@H]1CN(C)C(=O)Nc1ccc(C(F)(F)F)cc1	0	0[16.7 µM]	6	5	38*
CCCCNC(=O)COC(=O)c1ccc(C)c(NC(=O)c2ccco2)c1	0	·	2	-17	·
COc1cc(NC(=O)Cc2ccc([N+](=O)[O-])cc2)c(C(=O)O)cc1OC	0	·	-9	20*	9
CNC(=O)c1ccc(NC(=O)/C=C/c2cccc(F)c2)cc1	44*	-7	-2	-6	·
Cc1cccc(Cl)c1NC(=O)NCCCN1CCCCC1C (stereo not given)	0	·	1	23*	0
COc1cc(C(=O)NC(=S)Nc2ccc([N+](=O)[O-])cc2C)cc(OC)c1OC	1	-4	3	1	0
COC(=O)CSc1nc(NCc2ccccc2)nc(N(C)C)n1	43*	-5	-3	1	1
CCS(=O)(=O)N1CCCCN2[C@H](CO)[C@H](c3ccc(-c4cccc(C#N)c4)cc3)[C@H]2C1	0	2[16.7 µM]	15	1	0
O=c1c2ccc([N+](=O)[O-])cc2ncn1CCOc1cccc(Br)c1	43*	·	-3	-1	·
COc1ccc(C(=O)N2N=C(c3cccc(OC)c3)CC2(O)C(F)(F)F)cc1 (stereo not given)	0	4	-3	-2	·
CCCC(=O)Nc1ccc2c(c1)OC[C@@H](C)N(Cc1ccncc1)C[C@H](C)[C@H](OC)CN(C)C2=O	-1	-14[16.7 µM]	121*	1	0
C(=NN=C(NN=Cc1cccs1)NN=Cc1cccs1)c1cccs1	43*	·	0	·	0
C[C@@H]1CN([C@H](C)CO)S(=O)(=O)c2ccc(-c3ccccc3)cc2O[C@H]1CN(C)Cc1cccc(F)c1	0	14[16.7 µM]	-4	0	·
Cc1ccc(C2=NN3C(C(=O)c4ccccc4)Oc4ccccc4C3C2)cc1 (stereo not given)	·	114*	·	·	·
COc1cc(C)c(S(=O)(=O)Nc2ccccc2F)cc1C	·	123*	·	·	·
O=C(C[C@H]1C[C@@H]2c3cc(NS(=O)(=O)c4ccc(F)cc4)ccc3O[C@@H]2[C@H](CO)O1)NC1CCCCC1	0	2[16.7 µM]	-14	0	0
C[C@@H]1CN([C@@H](C)CO)C(=O)c2cc(NS(=O)(=O)c3ccccc3)ccc2O[C@H]1CN(C)S(=O)(=O)c1cccs1	0	4[16.7 µM]	2	2	0
SMILES	FGF22 binding	miR-122 sensor	S100A4 inh HTS	SIRT5 inh	E-selectin induc
C[C@@H]1CN([C@H](C)CO)S(=O)(=O)c2ccc(Br)cc2O[C@@H]1CN(C)Cc1ccncc1	0	9[16.7 µM]	36	-4	2
COc1ccc([Si](C)(C)[C@H]2[C@H](CCn3cc([C@H](O)c4ccccc4)nn3)O[C@@]3(C(=O)N(Cc4cccc(N5CCOC5=O)c4)c4ccccc43)[C@@H]2C)cc1	0	·	-49	23*	·
CO/N=C/C(=N\Nc1ccc(OC)cc1)C(=O)c1ccc(F)cc1	1	-3	2	-2	3
COc1ccccc1NS(=O)(=O)c1cc(C(=O)NCc2ccco2)ccc1C	·	110*	·	·	·
C[C@H]1CN([C@@H](C)CO)C(=O)Cc2cc(NS(=O)(=O)c3ccc(Cl)cc3)ccc2O[C@H]1CN(C)Cc1ccc(Cl)c(Cl)c1	0	-7[16.7 µM]	25	6	0
COc1ccc(S(=O)(=O)Nc2cccc3c2O[C@H](CN(C)Cc2ccc(C(F)(F)F)cc2)[C@@H](C)CN([C@@H](C)CO)C3=O)cc1	-1	60[16.7 µM]	7	0	0
C[C@H]1C=C(C(=O)N2CCN(Cc3ccc4c(c3)OCO4)CC2)O[C@@H](OCCCCO)C1	0	·	1	-2	·
Cc1nn(C)c(Cl)c1CN1CCC(CO)(CCOc2ccccc2)CC1	44*	5	-2	2	·
